Experimental data: article PMC10570129 (iScience, 2023)
Where two headings read alike, the source gives them in different places.

What was measured:
[1] = biological target: PahP-YFP (Cycloclasticus sp. P1); test: FRET or BRET
[2] = biological target: mutated PahP (Tyr42‒Gly42, Leu135‒Ala135, Tyr-215‒Ala215, Leu-254‒Ala254); test: SPR, PAHs on site-mutated PahP; format: binding, Cycloclasticus sp. P1; details: range over mutated PahP and five PAHs
Outline: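 Biacore T200 SPR. PahP protein was diluted in 10 mM sodium acetate (pH 5.5) and amine-coupled to a CM5 chip. PAHs were diluted to 50 μM in PBS running buffer with 5% DMSO. They were injected over the PahP surface for 120 s at 30 μL/min. Running buffer without PAH was the negative control.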

[3] = biological target: PahP; test: SPR, PAHs injected over PahP sensor chip; format: binding, Cycloclasticus sp. P1; details: read-out: KD of PahP for PAH
[4] = biological target: PahS; test: SPR, PAHs injected over PahS sensor chip; format: binding, Cycloclasticus sp. P1; details: read-out: KD of PahS for PAH, 20°C
Outline: (§1)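 Biacore T200 SPR. The PahS protein, at 30 μg/mL in 10 mM sodium acetate (pH 5.5), was covalently immobilised on an L1 chip by primary amine coupling. Each PAH was diluted to 50 μM in PBS running buffer containing 5% DMSO. It was injected for 120 s at 30 μL/min. PAH-free running buffer served as the negative control.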

[5] = biological target: mutated PahS (Leu370‒Ala370, Leu444‒Ala444, Ala452‒Gly452); test: SPR, PAHs on site-mutated PahS; format: binding, Cycloclasticus sp. P1; details: range over three mutated proteins and five PAHs
Outline: as §1

[6] = biological target: PahR (Cycloclasticus sp. P1); test: SPR
[7] = biological target: PahP (Cycloclasticus sp. P1); test: SPR
[8] = biological target: PahP and PahR of the PahK-PahP and PahK-PahR reporter cells; test: FRET or BRET
[9] = test system: PahP binding to PahS; test: SPR, PahP bound to PAH in advance, injected over PahS sensor chip; set-up: species or system Cycloclasticus sp. P1; details: PahP binds PAH first
[10] = biological target: PahP (Cycloclasticus sp. P1); test: SPR; remark: listed apart in the source
[11] = biological target: PahP (Cycloclasticus sp. P1); test: SPR; remark: listed apart in the source
[12] = biological target: PahK (Cycloclasticus sp. P1); test: SPR

| KD of site-mutated PahP with PAHs [2] | Kd [3] [nM] | Kd [4] [nM] | KD of the mutated PahS proteins with PAHs [5] | Compound | also measured |
| --- | --- | --- | --- | --- | --- |
| 10^−3 to 10^−4 M | 17.4 | 179 | 10^−3 to 10^−4 M | c1ccc2c(c1)Cc1ccccc1-2 [fluorene] | – |
| 10^−3 to 10^−4 M | 5.3 | 14.6 | 10^−3 to 10^−4 M | c1ccc2ccccc2c1 [naphthalene] | – |
| 10^−3 to 10^−4 M | 19.6 | 21.4 | 10^−3 to 10^−4 M | c1ccc2c(c1)ccc1ccccc12 [phenanthrene] | binding affinity of PahP with PahS compared to that without PAH [9]: lowered |

Second part, the compound before the results:

| Compound | KD of site-mutated PahP with PAHs [2] | Kd [3] [nM] | Kd [4] [nM] | KD of the mutated PahS proteins with PAHs [5] | also measured |
| --- | --- | --- | --- | --- | --- |
| CFP-PahS (natural protein) | – | – | – | – | FRET efficiency [1]: 19.7% |
| c1ccc2cc3ccccc3cc2c1 [anthracene] | 10^−3 to 10^−4 M | 41 | 21.7 | 10^−3 to 10^−4 M | – |
| PahK (natural protein) | – | – | – | – | Kd [6]: 18.9 nM; Kd [7]: 9.8 nM |
| CFP-PahK (natural protein) | – | – | – | – | FRET efficiency [8]: 16.7 to 21.4% |
| c1cc2ccc3cccc4ccc(c1)c2c34 [pyrene] | 10^−3 to 10^−4 M | 14.4 | 21.1 | 10^−3 to 10^−4 M | binding affinity of PahP with PahS compared to that without PAH [9]: lowered |
| PahS (natural protein) | – | – | – | – | Kd [10]: 2.97 nM; Kd [11]: 2.12 nM; Kd [6]: 119000 nM; Kd [7]: 92 nM; Kd [12]: 174000 nM |
